Measurements published in ChEMBL document CHEMBL5712914, “Selective Janus Kinase 1 Inhibition Is a Promising Therapeutic Approach for Lupus Erythematosus Skin Lesions” (Front Immunol, 2020).
Each block holds one molecule with its values, some of them ahead of it. Calls of active or inactive are those of the source.

Columns and labels:
[1] = system: Mus musculus; assay: Improvement in CLE-like skin lesions in 450 mJ/cm2 UV-irradiated lupus-prone TREX1-/- mouse model assessed as reduction in scaling at 1 % administered topically for 7 days measured on day 4 and 7 post-dose; assay type: functional, organism-based; conditions: time 7.0 day
In short: (§1)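 Topical treatment or placebo was given for 7 days, with n = 4 mice per group. Lesions were photographed daily and mice weighed every 2 days. Erythema, induration, scaling and lesion size were scored with the mouse-adapted revised CLASI (Mouse RCLASI) and reported as mean ± SEM.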

[2] = system: Mus musculus; assay: Improvement in CLE-like skin lesions in 450 mJ/cm2 UV-irradiated lupus-prone TREX1-/- mouse model assessed as reduction in lession size at 1 % administered topically for 7 days measured on day 4 and 7 post-dose; assay type: functional, organism-based; conditions: time 7.0 day; in short: as §1
[3] = system: Mus musculus; assay: Improvement in CLE-like skin lesions in 450 mJ/cm2 UV-irradiated lupus-prone TREX1-/- mouse model assessed as improvement in infiltrating dermal immune cells at 1 % administered topically for 7 days by H and E staining based histological analysis; assay type: functional, organism-based; conditions: time 7.0 day
In short: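 Lesional skin from the topically treated or placebo-treated groups was processed for H&E and anti-CD45 immunohistology and viewed at ×400. Dermal infiltrate was graded as a CD45 inflammation score. Values are mean ± SEM and were compared by Mann-Whitney U test.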

[4] = system: Mus musculus; assay: Improvement in CLE-like skin lesions in 450 mJ/cm2 UV-irradiated lupus-prone TREX1-/- mouse model assessed as reduction in IFITM3 gene expression in lesional skin at 1 % administered topically for 7 days relative to control; assay type: functional, organism-based; conditions: time 7.0 day
In short: (§2)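 Lesional skin from TREX1–/– mice given the topical JAK1 inhibitor or placebo underwent gene expression analysis for IFN-associated genes. Differential expression was defined as a change greater than twofold with p < 0.05 by Welch's t-test against placebo.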

[5] = system: Mus musculus; assay: Improvement in CLE-like skin lesions in 450 mJ/cm2 UV-irradiated lupus-prone TREX1-/- mouse model assessed as reduction in induration at 1 % administered topically for 7 days measured on day 4 and 7 post-dose; assay type: functional, organism-based; conditions: time 7.0 day; in short: as §1
[6] = system: Mus musculus; assay: Improvement in CLE-like skin lesions in 450 mJ/cm2 UV-irradiated lupus-prone TREX1-/- mouse model assessed as improvement in epidermal thickness at 1 % administered topically for 7 days by H and E staining based histological analysis; assay type: functional, organism-based; conditions: time 7.0 day
[7] = molecular target: Tyrosine-protein kinase JAK1 (Homo sapiens) (UniProt P23458); assay: Inhibition of JAK1 in endogenous nucleic acid-stimulated NHEK cells assessed as decrease in AIM2 gene expression at 1 uM relative to control; assay type: cell-based
In short: (§3)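 NHEK primary keratinocytes were stimulated with endogenous nucleic acids (eNA) and then treated with inhibitor at 1 μM final, 4 samples per condition. Gene expression was compared with untreated eNA-stimulated cells. Downregulation was defined as greater than twofold with p < 0.05 by Welch's t-test.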
Target sequence in this assay (P23458 whole entry): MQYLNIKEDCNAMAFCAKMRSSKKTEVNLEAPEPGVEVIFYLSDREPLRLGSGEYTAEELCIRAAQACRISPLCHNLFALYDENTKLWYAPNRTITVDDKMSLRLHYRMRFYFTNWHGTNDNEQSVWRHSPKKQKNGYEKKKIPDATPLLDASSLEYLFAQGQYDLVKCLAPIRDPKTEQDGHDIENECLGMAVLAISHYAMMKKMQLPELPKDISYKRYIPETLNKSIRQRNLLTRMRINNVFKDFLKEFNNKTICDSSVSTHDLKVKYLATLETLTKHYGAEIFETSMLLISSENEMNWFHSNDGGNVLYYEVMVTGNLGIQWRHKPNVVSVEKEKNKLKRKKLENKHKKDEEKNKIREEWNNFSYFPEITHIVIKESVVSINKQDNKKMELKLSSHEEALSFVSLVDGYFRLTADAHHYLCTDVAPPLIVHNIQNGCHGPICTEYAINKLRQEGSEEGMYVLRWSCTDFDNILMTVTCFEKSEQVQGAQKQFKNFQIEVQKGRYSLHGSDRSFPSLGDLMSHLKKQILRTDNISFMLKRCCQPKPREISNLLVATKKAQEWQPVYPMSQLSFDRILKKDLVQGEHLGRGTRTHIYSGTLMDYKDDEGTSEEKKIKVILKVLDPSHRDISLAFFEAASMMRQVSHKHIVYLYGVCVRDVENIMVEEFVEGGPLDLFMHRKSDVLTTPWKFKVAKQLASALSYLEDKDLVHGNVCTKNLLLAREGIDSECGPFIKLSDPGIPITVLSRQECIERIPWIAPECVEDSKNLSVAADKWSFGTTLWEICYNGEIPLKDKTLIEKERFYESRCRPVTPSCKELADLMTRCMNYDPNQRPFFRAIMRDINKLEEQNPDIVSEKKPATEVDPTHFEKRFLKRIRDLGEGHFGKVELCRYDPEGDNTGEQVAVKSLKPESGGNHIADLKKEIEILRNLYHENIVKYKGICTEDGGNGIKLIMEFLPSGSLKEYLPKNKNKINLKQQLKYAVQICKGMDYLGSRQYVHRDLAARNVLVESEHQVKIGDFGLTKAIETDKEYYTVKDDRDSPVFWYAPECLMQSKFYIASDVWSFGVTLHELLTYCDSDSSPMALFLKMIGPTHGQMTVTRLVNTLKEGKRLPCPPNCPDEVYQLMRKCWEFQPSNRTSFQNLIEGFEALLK

[8] = molecular target: Tyrosine-protein kinase JAK1 (Homo sapiens) (UniProt P23458); assay: Inhibition of JAK1 in endogenous nucleic acid-stimulated NHEK cells assessed as decrease in TRAIL gene expression at 1 uM relative to control; assay type: cell-based; in short: as §3
Target sequence in this assay (P23458 whole entry): as above

[9] = molecular target: Tyrosine-protein kinase JAK1 (Homo sapiens) (UniProt P23458); assay: Inhibition of JAK1 in endogenous nucleic acid-stimulated NHEK cells assessed as decrease in BlyS gene expression at 1 uM relative to control; assay type: cell-based; in short: as §3
Target sequence in this assay (P23458 whole entry): as above

[10] = molecular target: Tyrosine-protein kinase JAK1 (Homo sapiens) (UniProt P23458); assay: Inhibition of JAK1 in endogenous nucleic acid-stimulated NHEK cells assessed as decrease in TREX1 gene expression at 1 uM relative to control; assay type: cell-based; in short: as §3
Target sequence in this assay (P23458 whole entry): as above

[11] = molecular target: Tyrosine-protein kinase JAK1 (Homo sapiens) (UniProt P23458); assay: Inhibition of JAK1 in endogenous nucleic acid-stimulated human HaCaT cells assessed as reduction in CXCL10 expression at 1 uM measured after 24 hrs by ELISA
Target sequence in this assay (P23458 whole entry, looked up): as the sequence (P23458 whole entry) above

[12] = system: Mus musculus; assay: Improvement in CLE-like skin lesions in 450 mJ/cm2 UV-irradiated lupus-prone TREX1-/- mouse model assessed as reduction in CCL5 gene expression in lesional skin at 1 % administered topically for 7 days relative to control; assay type: functional, organism-based; conditions: time 7.0 day; in short: as §2
[13] = molecular target: Tyrosine-protein kinase JAK1 (Homo sapiens) (UniProt P23458); assay: Inhibition of JAK1 in endogenous nucleic acid-stimulated NHEK cells assessed as decrease in CXCL10 gene expression at 1 uM relative to control; assay type: cell-based; in short: as §3
Target sequence in this assay (P23458 whole entry): as above

[14] = system: Mus musculus; assay: Improvement in CLE-like skin lesions in 450 mJ/cm2 UV-irradiated lupus-prone TREX1-/- mouse model assessed as reduction in IRF7 gene expression in lesional skin at 1 % administered topically for 7 days relative to control; assay type: functional, organism-based; conditions: time 7.0 day; in short: as §2
[15] = system: Mus musculus; assay: Improvement in CLE-like skin lesions in 450 mJ/cm2 UV-irradiated lupus-prone TREX1-/- mouse model assessed as reduction in IRF9 gene expression in lesional skin at 1 % administered topically for 7 days relative to control; assay type: functional, organism-based; conditions: time 7.0 day; in short: as §2
[16] = system: Mus musculus; assay: Improvement in CLE-like skin lesions in 450 mJ/cm2 UV-irradiated lupus-prone TREX1-/- mouse model assessed as reduction in CXCL9 gene expression in lesional skin at 1 % administered topically for 7 days relative to control; assay type: functional, organism-based; conditions: time 7.0 day; in short: as §2
[17] = system: Mus musculus; assay: Improvement in CLE-like skin lesions in 450 mJ/cm2 UV-irradiated lupus-prone TREX1-/- mouse model assessed as reduction in CXCL10 gene expression in lesional skin at 1 % administered topically for 7 days relative to control; assay type: functional, organism-based; conditions: time 7.0 day; in short: as §2
[18] = molecular target: Tyrosine-protein kinase JAK1 (Homo sapiens) (UniProt P23458); assay: Inhibition of JAK1 in endogenous nucleic acid-stimulated NHEK cells assessed as decrease in CXCL11 gene expression at 1 uM relative to control; assay type: cell-based; in short: as §3
Target sequence in this assay (P23458 whole entry): as above

[19] = system: Mus musculus; assay: Improvement in CLE-like skin lesions in 450 mJ/cm2 UV-irradiated lupus-prone TREX1-/- mouse model assessed as reduction in CCL7 gene expression in lesional skin at 1 % administered topically for 7 days relative to control; assay type: functional, organism-based; conditions: time 7.0 day; in short: as §2
[20] = system: Mus musculus; assay: Improvement in CLE-like skin lesions in 450 mJ/cm2 UV-irradiated lupus-prone TREX1-/- mouse model assessed as reduction in IFIT1 gene expression in lesional skin at 1 % administered topically for 7 days relative to control; assay type: functional, organism-based; conditions: time 7.0 day; in short: as §2
[21] = system: Mus musculus; assay: Improvement in CLE-like skin lesions in 450 mJ/cm2 UV-irradiated lupus-prone TREX1-/- mouse model assessed as reduction in CCL2 gene expression in lesional skin at 1 % administered topically for 7 days relative to control; assay type: functional, organism-based; conditions: time 7.0 day; in short: as §2
[22] = system: Mus musculus; assay: Improvement in CLE-like skin lesions in 450 mJ/cm2 UV-irradiated lupus-prone TREX1-/- mouse model assessed as reduction in IRF1 gene expression in lesional skin at 1 % administered topically for 7 days relative to control; assay type: functional, organism-based; conditions: time 7.0 day; in short: as §2
[23] = molecular target: Tyrosine-protein kinase JAK1 (Homo sapiens) (UniProt P23458); assay: Inhibition of JAK1 in endogenous nucleic acid-stimulated NHEK cells assessed as decrease in Caspase 10 gene expression at 1 uM relative to control; assay type: cell-based; in short: as §3
[24] = system: Mus musculus; assay: Improvement in CLE-like skin lesions in 450 mJ/cm2 UV-irradiated lupus-prone TREX1-/- mouse model assessed as reduction in erythema at 1 % administered topically for 7 days measured on day 4 and 7 post-dose; assay type: functional, organism-based; conditions: time 7.0 day; in short: as §1
[25] = system: Mus musculus; assay: Improvement in CLE-like skin lesions in 450 mJ/cm2 UV-irradiated lupus-prone TREX1-/- mouse model assessed as reduction in CCL9 gene expression in lesional skin at 1 % administered topically for 7 days relative to control; assay type: functional, organism-based; conditions: time 7.0 day; in short: as §2
[26] = molecular target: T1, Tyrosine-protein kinase JAK3 (Homo sapiens, UniProt P52333); assay: Inhibition of JAK3 in endogenous nucleic acid-stimulated human HaCaT cells assessed as reduction in CXCL10 expression at 100 nM measured after 24 hrs by ELISA
T1 sequence (P52333 whole entry): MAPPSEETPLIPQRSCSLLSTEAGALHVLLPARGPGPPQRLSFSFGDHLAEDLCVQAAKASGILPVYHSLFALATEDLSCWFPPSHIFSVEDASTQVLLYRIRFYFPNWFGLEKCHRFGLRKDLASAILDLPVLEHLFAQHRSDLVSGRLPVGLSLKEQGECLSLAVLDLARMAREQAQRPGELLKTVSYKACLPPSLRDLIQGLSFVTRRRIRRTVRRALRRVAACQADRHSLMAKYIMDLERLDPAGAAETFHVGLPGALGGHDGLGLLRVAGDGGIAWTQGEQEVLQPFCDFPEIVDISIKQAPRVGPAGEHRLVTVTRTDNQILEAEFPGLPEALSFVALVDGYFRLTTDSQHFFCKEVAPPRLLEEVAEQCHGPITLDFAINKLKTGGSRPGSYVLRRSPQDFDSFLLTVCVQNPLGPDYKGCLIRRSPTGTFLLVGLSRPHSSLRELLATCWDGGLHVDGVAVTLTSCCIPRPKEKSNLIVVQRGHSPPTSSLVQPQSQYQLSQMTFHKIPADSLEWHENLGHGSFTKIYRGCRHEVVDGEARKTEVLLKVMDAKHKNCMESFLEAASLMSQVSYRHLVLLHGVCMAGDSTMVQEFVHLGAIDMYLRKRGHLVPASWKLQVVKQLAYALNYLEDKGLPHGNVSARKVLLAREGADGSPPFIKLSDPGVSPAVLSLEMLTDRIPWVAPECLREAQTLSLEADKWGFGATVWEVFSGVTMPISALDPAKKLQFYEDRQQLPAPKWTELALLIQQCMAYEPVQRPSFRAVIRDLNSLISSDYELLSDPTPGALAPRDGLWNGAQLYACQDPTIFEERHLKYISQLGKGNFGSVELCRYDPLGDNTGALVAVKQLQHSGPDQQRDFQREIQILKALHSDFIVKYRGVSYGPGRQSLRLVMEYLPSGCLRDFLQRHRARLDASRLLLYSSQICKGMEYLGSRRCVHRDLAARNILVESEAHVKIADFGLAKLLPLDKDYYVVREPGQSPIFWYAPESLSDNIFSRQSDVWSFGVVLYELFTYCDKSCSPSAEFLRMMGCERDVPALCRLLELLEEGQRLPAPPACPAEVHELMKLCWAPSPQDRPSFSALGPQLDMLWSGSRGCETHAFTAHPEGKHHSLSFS

- fold change (FC) [7]: > 2
- fold change (FC) [8]: > 2
- fold change (FC) [9]: > 2
- fold change (FC) [10]: > 2
- inhibition (INH) [11]: Active
- fold change (FC) [13]: > 2
- fold change (FC) [18]: > 2
- fold change (FC) [23]: > 2
Compound: N#CCC1(n2cc(-c3ncnc4[nH]ccc34)cn2)CN(C2CCN(C(=O)c3ccnc(C(F)(F)F)c3F)CC2)C1 [ITACITINIB]
- Activity [1]: Active
- Activity [2]: Active
- Activity [3]: Active
- Activity [4]: Active
- Activity [5]: Active
- Activity [6]: Active
- Activity [12]: Active
- Activity [14]: Active
- Activity [15]: Active
- Activity [16]: Active
- Activity [17]: Active
- Activity [19]: Active
- Activity [20]: Active
- Activity [21]: Active
- Activity [22]: Active
- Activity [24]: Active
- Activity [25]: Active

- inhibition (INH) [26]: Not Active
Compound: CN(C)C(=O)/C(C#N)=C/c1ccc(-c2nc3cnc4[nH]ccc4c3n2C2CCCCC2)o1
